E-sel inducer = E-selectin induction in HUVECs, primary screen, imaging, HUVEC, immunofluorescence imaging, single point; normalized: neutral wells 0, TNF-alpha wells 100; activation, % at 7.58 µM; 0.37% of 260,000 active; AID 686992, 2013;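 active means mean E-selectin-positive cell signal at least 10% of the positive control, reached in at least 60% of replicates, without over 20% cell loss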
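Assay system: HUVEC primary endothelial cells. Input: 3,000 HUVEC seeded per well. Doses: one compound dose added by pin transfer. Read-out basis: % PE-positive cells. Benchmarks: TNF-alpha high, DMSO low. Detection: immunofluorescence imaging. Buffer or medium: EGM-2, gelatin.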
DENV2 CPE = inhibitors of DENV2 cytopathic effect, primary screen, cell-based, plate reader, single concentration; DENV2-infected cells, cytopathic effect rescue; CPE inhibition, % at 9.99 µM; 1.7% of 350,000 active; AID 651640, 2012; in the data active means CPE inhibition above about 20%, passing the limit was not always enough; tested in BHK-21 cells;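 further: 0% = median of neutral control wells and 100% = median of positive control wells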
XiGFP reactiv = activators of inactive X chromosome reactivation, primary screen, imaging, XiGFP fibroblasts, GFP high-content imaging, set 2; XiGFP mouse fibroblasts, % GFP-positive cells imaging, 3 d; cells co-treated with 5-aza-dC sensitizer; scaled so ellipticine positive control = 100%; activation, % at 7.58 µM; 0.055% of 360,000 active;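 active means mean normalized replicate activation at least 10% and every replicate at or above 10%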;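 further: 0% = median of on-plate neutral control wells and 100% = ellipticine 6 µM median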
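System: 68-5-11 XiGFP fibroblast line; Timing: 3 days compound exposure; Compound dosing: one concentration, pinned; Benchmarks: positive control ellipticine, 6 µM final; Buffer or medium: DMEM containing 5-aza-dC.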
FGF22 binding = binders of human FGF22 protein, primary screen, FGF22 synaptogenesis inhibitor project, biophysical, thermal shift, single point; activity (Tm shift, normalised), % at 9.99 µM; recombinant FGF22 thermal shift, SYPRO orange fluorescence; percent of sucrose octasulfate shift, DMSO zero; AID 651658, 2012; 1.5% of 340,000 active; Fibroblast growth factor 22 (Homo sapiens), Q9HCT0;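 active means mean Tm shift, scaled 0 neutral to 100 positive control, at about 1.3% or above, every replicate too, limit read from the data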
PglD DTNB = C. jejuni PglD acetyltransferase inhibitors, primary screen, biochemical, DTNB colorimetric, single point. inhibition, % at 12.5 µM. UDP-N-acetylbacillosamine N-acetyltransferase PglD (Campylobacter jejuni). 0.098% of 360,000 active. purified PglD enzyme, DTNB colorimetric CoA detection; in the data active means inhibition above about 16%, passing the limit was not always enough
Statin myotox sup = suppressors of statin myotoxicity in C2C12 myotubes, primary screen, cell-based, single point, plate reader | C2C12 myotubes + simvastatin, ATP luminescence, 48 h; scaled: DMSO 0, geranylgeraniol control 100 | rescue of ATP level, % at 7.49 µM | 0.78% of 330,000 active | AID 602340, 2012;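 active means mean ATP rescue above about 67%, or every replicate alone reaching that limit, limit read from the data, passing the limit was not always enough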;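 further: myotubes were challenged with 10 µM simvastatin during compound exposure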
Active calls of the source: *; x = no result given; ! = a repeat was not active. A selection: hits, their analogues and other compounds. The true share with any hit is near 3.3%.

SMILES	E-sel inducer	DENV2 CPE	XiGFP reactiv	FGF22 binding	PglD DTNB	Statin myotox sup
CCOc1ccccc1NC(=O)c1cc(C(=O)c2cc(Br)ccc2O)coc1=N	x	3	0	45*	x	x
NC(=O)c1nsc(C(=O)N(c2ccccc2)C(C(=O)NC2CCCC2)c2ccc3ncccc3c2)c1N (stereo not given)	2	39*	0	0	0	1
O=C(CCCOc1ccc(Cl)cc1)N1CCCCC1	x	4	x	0	3	-14
C[C@H](CO)N1C[C@H](C)[C@@H](CN(C)C(=O)Nc2ccccc2)Oc2c(NS(=O)(=O)c3ccccc3)cccc2C1=O	1	25*!	-1	0	3	-30
CCOC(=O)c1c(NC(=O)COC(=O)c2nccnc2N)sc2c1CCC2	0	3	0	0	-8	9
C[C@@H]1CN([C@@H](C)CO)C(=O)c2cccc(NC(=O)C3CC3)c2O[C@H]1CN(C)Cc1ccc(Oc2ccccc2)cc1	-1	-8	0	0	-3	-9
O=[N+]([O-])c1ccc(Cl)c(/C=N/Nc2nc(N3CCOCC3)nc(N3CCOCC3)n2)c1	2	x	x	x	2	-31
COc1ccc(C(=O)N(Cc2ccccc2)c2cccc(C)c2)cc1	0	10	0	0	-2	-6
C[C@H](CO)N1C[C@H](C)[C@@H](CN(C)Cc2ccc3c(c2)OCO3)OCCCC[C@H](C)Oc2ccc(NS(=O)(=O)c3cccs3)cc2C1=O	0	-6	0	0	-4	x
CC1(Cc2cccc(F)c2)C(=O)Nc2ccc(S(=O)(=O)NC3CCCCC3)cc21 (stereo not given)	0	8	0	0	-3	164*
Cc1cc(OC(C)C(=O)NC2CC(C)(C)NC(C)(C)C2)c2c(C)c(C)c(=O)oc2c1 (stereo not given)	0	45*	0	0	-3	-4
CC1(C(=O)NS(=O)(=O)c2ccccc2Cl)CCN1C(=O)c1ccco1 (stereo not given)	0	22*	0	0	-11	-1
COc1ccc(C(=O)N(CCc2ccccc2)Cc2ccccc2)c(OC)n1	30*	6	0	0	x	x
Cc1ccc(S(=O)(=O)Nc2cccc3c2O[C@H](CN(C)S(=O)(=O)c2cccs2)[C@@H](C)CN([C@@H](C)CO)C3=O)cc1	0	63*	0	0	-2	-6
CCOc1ccccc1N1CCN(C(=O)CSc2ccc3c(c2)OCCO3)CC1	79*	9	0	0	4	-4
COc1cccc(C2NC(=S)NC(C)=C2C(=O)c2ccccc2)c1OC (stereo not given)	x	4	0	43*	x	-36
CCC(=O)N(C)C[C@H]1Oc2cc(-c3cccc(F)c3)ccc2S(=O)(=O)N([C@H](C)CO)C[C@H]1C	0	-7	0	0	0	-5
CCCN1C[C@@H](C)[C@@H](OC)CN(C)C(=O)c2cc(NC(=O)Nc3ccccc3F)ccc2OC[C@@H]1C	0	10	0	0	-1	1
CCOC(=O)c1cnc2cc(-c3ccc(Cl)cc3)nn2c1N	x	x	x	0	x	-15
COc1ccc(NC(=O)Nc2ccc3c(c2)C(=O)N([C@H](C)CO)C[C@H](C)[C@H](CN(C)C(=O)Nc2c(C)noc2C)OCCCC[C@H](C)O3)cc1	0	-2	0	0	0	x
CO[C@@H](CN(C)Cc1ccc(-c2ccccn2)cc1)[C@@H](C)CN(C(=O)Nc1ccc(F)cc1)[C@H](C)CO	0	6	0	0	2	14
CN(C)CC(=O)N[C@H]1C=C[C@@H](CC(=O)NCCN2CCCCC2)O[C@@H]1CO	0	59*	0	0	-3	-4
Cc1cccc(C)c1NS(=O)(=O)c1ccc(F)cc1	x	x	x	x	5	115*
Cc1nc2ccccc2n1CC(O)COc1ccc(Br)cc1 (stereo not given)	x	-4	0	44*	x	x
COc1ccccc1NC(=O)N1C[C@H]2[C@@H](c3ccccc31)[C@@H](CO)N2C(C)=O	0	4	0	0	6	4

Compound activity: PubChem, Broad Institute
